Data on 9 molecules can be found in ChEMBL document CHEMBL3232958, “Antiproliferative and uncoupling effects of delocalized, lipophilic, cationic gallic acid derivatives on cancer cell lines. Validation in vivo in singenic mice” (J Med Chem, 2014).

The source made the active and inactive calls. The rule behind the calls is not given here.

Broadly, the IC50 is the concentration needed to halve the response being measured. A high value points to weaker potency.

Data set [1] has as its system TA3/Ha. The experiment in a line: Decrease of mitochondrial transmembrane potential in mouse TA3/Ha cell mitochondria at 0.2 nmol after 5 mins by safranin and JC-1 staining. Type of data set: functional. In a few lines:
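Mitochondria isolated from TA3/Ha tumour cells (washed, BSA-free), 1.0 mg/mL protein. Safranin 20 μM, read 5 min; then 2 mM glutamate + 2 mM malate, read 5 min; then cation added. ΔΨm followed as ΔA511−533nm spectrophotometrically.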

The test system of a further data set is CCRF-CEM. Kind of data set: Cytotoxicity against human CCRF-CEM cells after 48 hrs by neutral red assay. The class given is functional, cell-based. In a few lines: (§1)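 Neutral red uptake after 48 h exposure at 37 °C, 5% CO2. Seeding: 1 × 10^5 cells/mL for TA3, TA3-MTX-R and CCRF-CEM; 4 × 10^4 cells/mL for MM3MG. Dye at 100 μg/mL for 2 h, then ethanol/acetic acid extraction and absorbance at 540 nm. IC50 from variable-slope sigmoidal dose–response fit; at least three independent experiments in triplicate, mean ± SEM.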

A short description of data set [2]: Cytotoxicity against mouse MM3MG cells after 48 hrs by neutral red assay. The class given is cell-based. An outline of the steps: as §1
A short description of data set [3]: Cytotoxicity against mouse multidrug-resistant TA3-MTX-R cells after 48 hrs by neutral red assay. Type of data set: functional, cell-based. In a few lines: as §1
The nature of data set [4]: Cytotoxicity against mouse TA3/Ha cells after 48 hrs by neutral red assay. Type of data set: functional, cell-based. In a few lines: as §1
A short description of data set [5]: Toxicity in mouse TA3/Ha cells assessed as cell membrane integrity after 24 hrs using propidium iodide by flow cytometry. The class given is cell-based. As to conditions: 2 to 4 h, in the assay text read “after 2 to 4 hrs” for “after 24 hrs”. An outline of the steps:
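Membrane integrity by PI uptake on flow cytometry. Cells were seeded, grown for 24 h at 37 °C, 5% CO2, then given fresh medium with cation for 2 and 4 h before PI was added. Mean ± SEM of at least three experiments.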

In data set [6] the test system is TA3/Ha. Kind of data set: Increase of oxygen consumption in mouse TA3/Ha cell mitochondria using glutamate and malate as substrate at 10^-4 M after 2 mins by polarographic analysis. Type of data set: functional. In a few lines:
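Clark electrode polarography of isolated mitochondria (1.0 mg/mL) at 25 °C. Medium: sucrose/KCl, 3 mM phosphate, Hepes pH 7.0, 2 mM MgCl2. Substrates 2 mM glutamate + 2 mM malate; 0.5 mM ADP, oligomycin and KCN also used.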

Data set [7] deals with TA3/Ha. Kind of data set: Induction of apoptosis in mouse TA3/Ha cells assessed as caspase 3 activation at 0.5 uM after 24 hrs by Western blot analysis. The class given is functional, cell-based. In a few lines:
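Caspase 3 measured by Western blot. RIPA lysates, 50 μg protein run on 12% SDS–PAGE. Anti-caspase 3 (1:1000) and tubulin loading control (1:10000) overnight at 4 °C; HRP secondary for 2 h. ECL detection and densitometry.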
(A western blot detects proteins with antibodies after separation by electrophoresis.)

The nature of data set [8]: Uncoupling respiration effect in mouse TA3-MTX-R cells after 2 mins by polarographic analysis in presence of FCCP. The class given is functional. An outline of the steps:
(§2)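 Polarographic respiration of digitonin-permeabilized cells (0.013 μg/mg protein; 2.5 mg protein/mL) in PBS pH 7.4 with 10 mM succinate and 1 μg/mL oligomycin. Cations added in 3 μL DMSO. Atractyloside 5 nmol/mg protein was added before succinate. FCCP added at the end: 0.15 μM for TA3, 0.25 μM for TA3-MTX-R. Slope and K0.5 taken from log–log linear regression; at least three experiments.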

The subject of data set [9] is TA3/Ha. Kind of data set: Induction of apoptosis in mouse TA3/Ha cells assessed as early stage apoptotic cells at 0.5 uM after 24 to 48 hrs using annexin V/propidium iodide staining by flow cytometry. The class given is functional, cell-based. In a few lines:
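Annexin V-FITC/PI flow cytometry on 1 × 10^5 cells/mL treated for 24 and 48 h at 37 °C, 5% CO2. 5 min staining at room temperature; 5000 events recorded. Early apoptosis scored as annexin V+/PI−. Staurosporine 10 μM as positive control; at least three experiments, ANOVA with Bonferroni test.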
(In flow cytometry, cells or beads pass a laser one at a time.)

The subject of data set [10] is TA3/Ha. Kind of data set: Reduction of ATP level in mouse TA3/Ha cells at 1 to 20 uM after 2 hrs by CellTiter-Glo luminescent assay. The class given is functional, cell-based. In a few lines: (§3)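 CellTiter-Glo luminescence on 2 × 10^5 cells/mL incubated with cation for 2 h. Aliquot held 10 min at room temperature in the dark before reading; at least three experiments.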

In data set [11] the test system is TA3/Ha. Kind of data set: Cytotoxicity against mouse TA3/Ha cells up to 24 hrs by lactate dehydrogenase assay. Type of data set: functional, cell-based. An outline of the steps:
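LDH release measured with a kit on 2 × 10^5 cells/mL incubated at 37 °C, 5% CO2, 90% humidity. Supernatant taken after centrifugation at 600g for 3 min, then 30 min with reaction mix at room temperature; absorbance read at 450 nm.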

A short description of data set [12]: Uncoupling respiration effect in mouse TA3/Ha cells after 2 mins by polarographic analysis in presence of FCCP. Type of data set: functional. In a few lines:
as §2

In data set [13] the test system is TA3/Ha. Kind of data set: Reduction of ATP level in mouse TA3/Ha cells after 2 hrs by CellTiter-Glo luminescent assay. Type of data set: functional, cell-based. In a few lines: as §3
(ATP-based viability assays read luminescence as a measure of living cells.)

For data set [14], the system named is TA3/Ha. The experiment in a line: Induction of NAD(P)H oxidation in mouse TA3/Ha cells assessed as reduction of NAD(P)H/NAD(P)+ ratio at 12 uM by spectrofluorometer analysis. Type of data set: functional, cell-based. In a few lines:
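Intact TA3 tumour cells, 2.5 mg protein/mL, in PBS pH 7.4 with 2.5 mM glutamine as substrate. Stirred and thermostatted at 25 °C. NAD(P)H autofluorescence (ex 340, em 420 nm) recorded as a time course by spectrofluorometer. Rotenone, FCCP or cation added during the trace.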

Consider `N#CC(C#N)=NNc1cccc(Cl)c1`, for which, in the data set on TA3/Ha [1], the outcome was Active.
In the case of `CCCCCCCCCCCCOC(=O)c1cc(O)c(O)c(O)c1` [DODECYL GALLATE], the half-inhibitory concentration (IC50) with CCRF-CEM stood at 15.5 µM; in data set [2], 30 µM; in data set [3], 3 µM; in data set [4], 7.06 µM.
As for `O=C(O)c1cc(O)c(O)c(O)c1` [GALLIC ACID], the half-maximal inhibitory concentration (IC50) in the data set with CCRF-CEM was over 200 µM; in data set [2], over 200 µM; in data set [3], 160 µM; in data set [4] it was 163 µM.
`CCCCCCCCOC(=O)c1cc(O)c(O)c(O)c1` [OCTYL_GALLATE]: the IC50 is 58.5 µM in the data set with CCRF-CEM, over 200 µM in data set [2], 29.8 µM in data set [3] and 35.9 µM in data set [4].
As for `c1ccc(P(c2ccccc2)c2ccccc2)cc1`, the IC50 is 184 µM in the data set with CCRF-CEM, over 200 µM in data set [2], over 200 µM in data set [3] and 190 µM in data set [4].
On to `O=C(OCCCCCCCC[P+](c1ccccc1)(c1ccccc1)c1ccccc1)c1cc(O)c(O)c(O)c1.[Br-]`, for which the IC50 with CCRF-CEM came to 34.6 µM; in data set [2], 29.4 µM; in data set [3], 14.4 µM; in data set [4], 13.4 µM. Besides, the Activity entry in data set [5] is “Non-toxic”; in the data set with TA3/Ha [13] it was “Dose-dependent effect”. In addition, the outcome in the data set on TA3/Ha [6], in the data set on TA3/Ha [9], in the data set with TA3/Ha [10] and in the data set with TA3/Ha [11] was Active. Besides, the result in the data set on TA3/Ha [7] was inactive. Further, the K0.5 stood at 1.91 ×10⁻⁴ M in data set [8] and 2.25 ×10⁻⁴ M in [12].
Turning to `O=C(OCCCCCCCCCCC[P+](c1ccccc1)(c1ccccc1)c1ccccc1)c1cc(O)c(O)c(O)c1.[Br-]`, the IC50 in the data set with CCRF-CEM turned out to be 19.8 µM; in data set [2], 14.3 µM; in [3], 3.7 µM; in [4], 6.4 µM. The Activity entry in data set [5] was “Non-toxic”; in the data set with TA3/Ha [13], “Dose-dependent effect”. For the same molecule, the outcome in the data set on TA3/Ha [7] was inactive. For the same molecule, the result in the data set with TA3/Ha [9], in the data set on TA3/Ha [10] and in the data set with TA3/Ha [11] was Active.
`C=C(C)[C@H]1Cc2c(ccc3c2O[C@@H]2COc4cc(OC)c(OC)cc4[C@@H]2C3=O)O1`: the result with TA3/Ha [14] was Active.
`O=C(OCCCCCCCCCCCC[P+](c1ccccc1)(c1ccccc1)c1ccccc1)c1cc(O)c(O)c(O)c1.[Br-]`: the IC50 in the data set with CCRF-CEM stood at 0.58 µM; in data set [2] it was 1.38 µM; in data set [3] it was 1.2 µM; in data set [4] it was 0.74 µM. Also, the Activity result in data set [5] is “Non-toxic”; in the data set with TA3/Ha [13], “Dose-dependent effect”. Moreover, the outcome in the data set on TA3/Ha [7] was inactive. Further, the K0.5 was determined as 3.1 ×10⁻⁵ M in data set [8] and 2.9 ×10⁻⁵ M in data set [12]. The result in the data set with TA3/Ha [9], in the data set on TA3/Ha [10] and with TA3/Ha [11] was Active.
